Data reported in ChEMBL document CHEMBL1148712, “Design, synthesis, and SAR study of a series of N-alkyl-N'-[2-(aryloxy)-5-nitrobenzenesulfonyl]ureas and -cyanoguanidine as selective antagonists of the TPalpha and TPbeta isoforms of the human thromboxane A2 receptor” (J Med Chem, 2007).
pIC50: −log10 of the molar value. Activity calls are given as the source filed them. The calls are words filed in the database; no cut-off is given here.

Key:
Thromboxane A2 receptor [1] = target: T1, Thromboxane A2 receptor (Homo sapiens, UniProt P21731); experiment: Antagonist activity at human thromboxane A2 receptor isoform alpha expressed in HEK293 cells assessed as inhibition of U46619-induced calcium mobilization; type: functional, cell-based
T1 sequence (P21731 whole entry): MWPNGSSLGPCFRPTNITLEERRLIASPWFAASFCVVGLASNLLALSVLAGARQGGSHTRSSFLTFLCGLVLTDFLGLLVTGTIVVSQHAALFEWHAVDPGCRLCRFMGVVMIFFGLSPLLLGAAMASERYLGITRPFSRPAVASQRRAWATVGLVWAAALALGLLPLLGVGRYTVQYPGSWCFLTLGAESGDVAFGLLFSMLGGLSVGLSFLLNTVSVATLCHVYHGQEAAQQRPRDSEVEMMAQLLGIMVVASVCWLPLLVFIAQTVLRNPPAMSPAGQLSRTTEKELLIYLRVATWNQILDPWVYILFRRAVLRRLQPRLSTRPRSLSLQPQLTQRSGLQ
In short: (§1)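 HA-tagged receptor stably overexpressed in HEK293 cells grown in DMEM with 10% FBS. Trypsinized cells washed in Krebs-HEPES pH 7.4, loaded 1 h with Fluo-4/AM (5 µg/mL), rinsed, 150 000 cells/well. Compound (10^-8 to 10^-5 M final) for 10 min before U46619 (1 µM final). Emission at 538; Triton/EGTA calibration, Kd 385 nM. IC50 by nonlinear regression, ≥3 curves.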

Thromboxane A2 receptor [2] = target: T1, Thromboxane A2 receptor; experiment: Antagonist activity at human thromboxane A2 receptor isoform beta expressed in HEK293 cells assessed as inhibition of U46619-induced calcium mobilization; type: functional, cell-based; in short: as §1
[3] = target: T2, Thromboxane A2 receptor (Homo sapiens) (UniProt P21731); experiment: Ratio of IC50 for thromboxane A2 receptor isoform alpha to IC50 for thromboxane A2 receptor isoform beta; type: functional
T2 sequence (whole entry): T1 sequence (P21731 whole entry)
In short: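 Selectivity index calculated as IC50 for TPα divided by IC50 for TPβ. Both IC50s come from U46619 (1 µM)-induced Fluo-4 [Ca2+]i assays in HEK293 cells stably overexpressing the respective isoform.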

Platelet = experiment: Inhibition of U46619-induced human platelet aggregation; type: functional, cell-based
In short: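 Turbidimetric Born method on PRP from 10 healthy donors aged 20-30, medication-free for 14 days. Platelets adjusted to 3 × 10⁸ cells/mL with PPP, stirred at 1000 rpm. Compound (10^-9 to 10^-5 M) preincubated 3 min at 37 °C, then U46619 (1 µM final). Maximum light transmission read 6 min after inducer; IC50 by nonlinear regression from ≥3 curves.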

[4] = target: T2, Thromboxane A2 receptor (Homo sapiens); experiment: Antagonist activity at human thromboxane A2 receptor isoform beta expressed in HEK293 cells assessed as inhibition of U46619-induced calcium mobilization at 0.1 uM; type: functional, cell-based
In short: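 HEK293 cells stably overexpressing HA-tagged TPβ, loaded 1 h with Fluo-4/AM (5 µg/mL) in Krebs-HEPES pH 7.4. Compound at 0.1 µM for 10 min, then U46619 (1 µM final). Fluorescence calibrated to [Ca2+]i with Triton X-100 and EGTA; response taken against the rise with U46619 alone.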

| SMILES | pIC50 (Thromboxane A2 receptor [1]) | pIC50 (Thromboxane A2 receptor [2]) | Ratio IC50 [3] | pIC50 (Platelet) | Activity [4] |
| --- | --- | --- | --- | --- | --- |
| CC(C)(C)NC(=O)NS(=O)(=O)c1cc([N+](=O)[O-])ccc1Oc1cccc(I)c1 | 6.33 | 7.02 | 4.9 | – | – |
| COc1ccc(Oc2ccc([N+](=O)[O-])cc2S(=O)(=O)NC(=O)NC(C)(C)C)cc1 | 5.71 | 6.82 | 12.7 | – | – |
| Cc1ccc(Oc2ccc([N+](=O)[O-])cc2S(=O)(=O)N/C(=N\C#N)NC(C)(C)C)cc1 | – | – | 3.6 | – | – |
| CC(C)(C)NC(=O)NS(=O)(=O)c1cc([N+](=O)[O-])ccc1Oc1ccc(Br)cc1 | 5.78 | 6.28 | 3.2 | – | – |
| CCOc1ccc(Oc2ccc([N+](=O)[O-])cc2S(=O)(=O)NC(=O)NC(C)(C)C)cc1 | 4.72 | 5.96 | 17.5 | – | – |
| COc1cccc(Oc2ccc([N+](=O)[O-])cc2S(=O)(=O)NC(=O)NC(C)(C)C)c1 | 5.71 | 7.00 | 19.9 | – | – |
| CC(C)(C)NC(=O)NS(=O)(=O)c1cc([N+](=O)[O-])ccc1Oc1ccc(I)cc1 | 5.67 | 6.40 | 5.4 | – | – |
| CC(C)(C)NC(=O)NS(=O)(=O)c1cc([N+](=O)[O-])ccc1Oc1ccccc1Cl | 5.62 | 6.69 | 11.8 | – | – |
| Cc1cccc(Oc2ccc([N+](=O)[O-])cc2S(=O)(=O)NC(=O)NC(C)C)c1 | 5.58 | 6.69 | 12.9 | – | – |
| Cc1cccc(Oc2ccc([N+](=O)[O-])cc2S(=O)(=O)NC(=O)NC(C)(C)C)c1 | 6.40 | 7.77 | – | 6.29 | Active |
| Cc1ccccc1Oc1ccc([N+](=O)[O-])cc1S(=O)(=O)NC(=O)NC(C)(C)C | 5.42 | 6.63 | 16.1 | – | – |
| Cc1cc(Oc2ccc([N+](=O)[O-])cc2S(=O)(=O)NC(=O)NC(C)(C)C)ccc1Cl | 5.97 | 6.95 | 9.6 | – | – |
| CCCOc1ccc(Oc2ccc([N+](=O)[O-])cc2S(=O)(=O)NC(=O)NC(C)(C)C)cc1 | 4.97 | 6.06 | 12.3 | – | – |
| CC(C)(C)NC(=O)NS(=O)(=O)c1cc([N+](=O)[O-])ccc1Oc1ccc(Cl)cc1 | 5.52 | 6.40 | 7.6 | – | – |
| Cc1ccc(Oc2ccc([N+](=O)[O-])cc2S(=O)(=O)NC(=NC(C)(C)C)NC#N)cc1 | 5.68 | 6.24 | – | – | – |
| Cc1ccc(Oc2ccc([N+](=O)[O-])cc2S(=O)(=O)NC(=O)NC(C)C)cc1 | 5.06 | 6.07 | 10.4 | – | – |
| CC(C)(C)NC(=O)NS(=O)(=O)c1cc([N+](=O)[O-])ccc1Oc1cccc(Br)c1 | 6.17 | 7.23 | 11.6 | – | – |
| Cc1ccccc1Oc1ccc([N+](=O)[O-])cc1S(=O)(=O)NC(=O)NC(C)C | 5.06 | 6.30 | 17.5 | – | – |
| CC(C)(C)NC(=O)NS(=O)(=O)c1cc([N+](=O)[O-])ccc1Oc1cccc(Cl)c1 | 6.16 | 7.14 | 9.6 | – | – |
| Cc1ccc(Nc2ccc([N+](=O)[O-])cc2S(=O)(=O)NC(=O)NC(C)(C)C)cc1 | – | – | 6.01 | – | – |
| CCCNC(=O)NS(=O)(=O)c1cc([N+](=O)[O-])ccc1Oc1ccc(C)cc1 | 5.37 | 6.35 | 9.4 | – | – |
| COc1cc(C)ccc1Oc1ccc([N+](=O)[O-])cc1S(=O)(=O)NC(=O)NC(C)(C)C | 6.28 | 7.28 | 10.2 | – | – |

The remaining lines, values ahead:

| pIC50 (Thromboxane A2 receptor [1]) | pIC50 (Thromboxane A2 receptor [2]) | Ratio IC50 [3] | pIC50 (Platelet) | Activity [4] | SMILES |
| --- | --- | --- | --- | --- | --- |
| 5.66 | 6.52 | 7.2 | – | – | CCCCCNC(=O)NS(=O)(=O)c1cc([N+](=O)[O-])ccc1Oc1ccc(I)cc1 |
| 6.00 | 6.92 | 8.4 | – | – | CCCCCNC(=O)NS(=O)(=O)c1cc([N+](=O)[O-])ccc1Oc1ccc(Br)cc1 |
| 5.23 | 6.38 | 14.2 | – | – | CCCCCNC(=O)NS(=O)(=O)c1cc([N+](=O)[O-])ccc1Oc1cccc(Br)c1 |
| 6.06 | 7.01 | 8.9 | – | – | CCCCCNC(=O)NS(=O)(=O)c1cc([N+](=O)[O-])ccc1Oc1ccc(Cl)cc1 |
| 5.59 | 6.82 | 17 | – | – | CC(C)(C)NC(=O)NS(=O)(=O)c1cc([N+](=O)[O-])ccc1Oc1ccccc1Br |
| 6.17 | 7.38 | 16.1 | – | – | CCCCNC(=O)NS(=O)(=O)c1cc([N+](=O)[O-])ccc1Oc1ccccc1C |
| 4.87 | 6.13 | 18.1 | – | – | CCCCCNC(=O)NS(=O)(=O)c1cc([N+](=O)[O-])ccc1Oc1ccc(OCC)cc1 |
| 5.60 | 6.65 | 11.3 | – | – | CCCCCNC(=O)NS(=O)(=O)c1cc([N+](=O)[O-])ccc1Oc1cccc(C)c1 |
| 5.50 | 6.37 | 7.4 | – | – | CCCCCNC(=O)NS(=O)(=O)c1cc([N+](=O)[O-])ccc1Oc1ccccc1Br |
| 4.56 | 5.32 | 5.6 | – | – | CCCCCNC(=O)NS(=O)(=O)c1cc([N+](=O)[O-])ccc1Oc1ccc(OCCC)cc1 |
| 5.34 | 6.05 | 5.1 | – | – | CCCCCNC(=O)NS(=O)(=O)c1cc([N+](=O)[O-])ccc1Oc1cccc(I)c1 |
| 5.62 | 6.70 | 11.9 | – | – | CCCCCNC(=O)NS(=O)(=O)c1cc([N+](=O)[O-])ccc1Oc1cccc(Cl)c1 |
| 5.72 | 6.81 | 12.3 | – | – | CCCCNC(=O)NS(=O)(=O)c1cc([N+](=O)[O-])ccc1Oc1cccc(C)c1 |
| 5.57 | 6.35 | 6 | – | – | CCCCCNC(=O)NS(=O)(=O)c1cc([N+](=O)[O-])ccc1Oc1ccc(OC)cc1 |
| 5.79 | 6.74 | 9 | – | – | CCCCCNC(=O)NS(=O)(=O)c1cc([N+](=O)[O-])ccc1Oc1ccccc1C |
| 5.51 | 6.41 | 7.9 | – | – | CCCCCNC(=O)NS(=O)(=O)c1cc([N+](=O)[O-])ccc1Oc1ccccc1Cl |
| 5.43 | 6.25 | 6.6 | – | – | CCCCCNC(=O)NS(=O)(=O)c1cc([N+](=O)[O-])ccc1Oc1ccc(Cl)c(C)c1 |
